Data taken from ChEMBL document CHEMBL4513216, “Probing the Open Global Health Chemical Diversity Library for Multistage-Active Starting Points for Next-Generation Antimalarials” (ACS Infect Dis, 2020).

Assay: Toxicity liver stage against HepG2, at 10uM
Format: cell-based
Parameters: test concentration 10 uM, cell line HepG2-A16-CD81EGFP
Conditions: human, HepG2-A16-CD81EGFP cells; read-out: INHIBITION
Method in brief: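 Uninfected HepG2-A16-CD81EGFP cells, 3 × 10^3 per well, 1536-well, plated on prespotted compound at 10 μM final, parasite-free screening media added to match infected plates; puromycin 10 μM positive, DMSO 0.5% negative; run in parallel with 48 h PbLuc assay at 37 °C, 5% CO2; viability by CellTiter-Glo luminescence, normalized to controls.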

Compound | cytotoxicity at 10 µM [%]
Cn1cncc1-c1nnc([C@H]2CCN(CC(C)(C)C)C2)o1 | 2.26
N#CCCN(CC1CCCO1)C(=O)c1ccsc1 (stereo unspecified) | 0.325
Cc1c(OCC(=O)NCc2ccccc2)c(=O)ccn1C | -49.9
Cc1ccc(S(=O)(=O)NCCOc2ccc3nnc(C)n3n2)s1 | -6.26
c1cc(-c2ccc3c(c2)CCC32CCNCC2)ccn1 | 8.86
CN(C)C(=O)Cn1c2c(ccc1=O)CC(NCc1cccnc1)CC2 (stereo unspecified) | 18
CCOC[C@@H]1CC[C@H]2[C@H](CCN2S(=O)(=O)Cc2ccccc2)O1 | 2.84
CN(C)S(=O)(=O)N1CC[C@]2(C[C@@H](OCC3CC3)CO2)C1 | 8.88
CCC(C)n1c(SCC(=O)N2CCOCC2)nc2cc(C)[nH]c2c1=O (stereo unspecified) | 7.94
CCc1nn(-c2cc(Oc3cc(C)ccc3C)ncn2)c(N)c1C#N | 12.9
Cc1cc(C)n(CCCNc2ncnc3c2NC(=O)CN3)n1 | 8.71
Cc1csc2c(C3CCCN(C(=O)CCn4ccnc4)C3)nc(C)n12 (stereo unspecified) | 16.9
Cn1cc(CN2CCCCC2c2ccc(-c3cccc(Cl)c3)nc2)cn1 (stereo unspecified) | -8.51
Cc1nc2ccc(Cl)cn2c1CN1CCN(S(=O)(=O)N2CCCC2)CC1 | 16.6
Cc1csc(C(=O)N2CC[C@H](Oc3cccnc3C)[C@@H](O)CC2)c1 | -10.7
O=S(=O)(Cc1cccc(Cl)c1)CC(O)Cn1cccn1 (stereo unspecified) | -12.5
Cc1cnn(CC2CCN(CC(O)c3ccccc3Cl)CC2)c1 (stereo unspecified) | 4.51
CCN(CC)c1ncc(Cl)c(C(=O)NC2CC2)n1 | -33.5
c1cc2occc2c(N2CCCC(c3nncn3C3CC3)C2)n1 (stereo unspecified) | 1.97
COc1ccc2nc(C3CC3)cc(C(=O)NCc3noc(C)n3)c2c1 | 11.8
Cn1ccc(NC(=O)Cc2ccccc2F)n1 | 19.1
CC(C)(C)c1n[nH]c(C2CN(CCc3ccncc3)CCO2)n1 (stereo unspecified) | -12.3
O=c1ccncn1Cc1csc(C2CC2)n1 | -0.572

Compound | cytotoxicity at 10 µM [%]
Cc1csc(C(C)(C)NCCOc2ccc(CC#N)cc2)n1 | 1.74
Cc1nc(CN(C)S(=O)(=O)c2ccccc2Br)no1 | 6.2
O=C(NCC1CCC2(CC1)OCCO2)c1ccncc1F | 14.4
CNC(=O)c1ccc(CNc2ccncc2Cl)cc1 | 17.7
CCc1nnc(C2Cc3ccccc3CN2Cc2cc(C)no2)o1 (stereo unspecified) | -7.4
Cc1nnc(C(C)Nc2cccc(COCC(F)(F)C(F)F)c2)o1 (stereo unspecified) | -1.2
COc1ncccc1NC(=O)N1CCCC(CNC(=O)OC(C)(C)C)C1 (stereo unspecified) | -1.71
CC(=O)c1cccc(OCCCC(=O)N(C)CCC(F)(F)F)c1 | 4.33
OC(CN(Cc1ccccc1)Cc1cccnc1)c1cccs1 (stereo unspecified) | 4.01
Cc1cc(NC2CCc3ncnn3C2)n2ncnc2n1 (stereo unspecified) | -18.4
O=C(NCc1ccco1)N1CCC(n2ccc(C(F)(F)F)n2)CC1 | 12.2
Cn1nc2c(cc1=O)CN(Cc1nc(N)c3ccccc3n1)CC2 | -8.86
O=C(NC1CC1)c1cc(NC(=O)N2CCSCC2)ccc1Cl | -22.5
Cc1nc(C)n(CC2CCCN(CC(=O)Nc3cccnc3)C2)n1 (stereo unspecified) | -4.84
Cc1cc(C)cc(C(=O)NCc2ncnn2C)c1 | 4.64
Cn1cnnc1-c1ccnc(NCc2ccccc2)c1 | -4.98
CCS(=O)(=O)CC(=O)NCC1(c2c(F)cccc2F)CCCC1 | -3.32
CCN(Cc1ccccc1)C1CCN(c2cc(C)nn2C)C1=O (stereo unspecified) | -3.03
O=C(NCCOc1ccc(C(F)(F)F)cn1)c1ccoc1 | -10.1
CCc1nc(C)ncc1C(=O)N1CC(C)CN(C)c2ccccc21 (stereo unspecified) | 10.7
O=C(Nc1ccc(Cn2cccn2)cc1)N1CCC(CO)CC1 | 47.8
Fc1ccc(NCc2ncc[nH]2)cc1Br | 3.76
CCc1nc(Cn2c(=O)n(CC)c3ccccc32)no1 | -43.9

Compound | cytotoxicity at 10 µM [%]
CC(Cn1ccnc1)NC(=O)N(C)Cc1ccsc1 (stereo unspecified) | 2.69
CCC(C)(COc1ncccc1Cl)NCC(=O)NCC(C)C (stereo unspecified) | -2.86
Cc1noc(CN2CCC(Cc3ccc(F)cc3)CC2)n1 | 11.3
CCc1nnc2n1CCN(Cc1nc3c(F)cccc3[nH]1)C2 | -8.06
Cc1ccc(-c2nc(CN(C)C3CCS(=O)(=O)C3)cs2)o1 (stereo unspecified) | -8.05
CNc1nc(CNC(=O)Nc2ccc(OC(C)C)cc2C)cs1 | 26.4
O=C([C@@H]1CCO[C@@H]2CCN(CC3CC3)C[C@H]21)N1CCCC1 | -103
CCOCc1cnc2n1CCN(C(=O)c1ccccc1)C2C (stereo unspecified) | -103
CCOCc1cnc2n1CCN(C(=O)c1cn(C)c3ccccc13)C2C (stereo unspecified) | -108
O=C(NCc1cccnc1)N1CCn2c(Cn3cccn3)cnc2C1 | -71.1
Cc1noc(C)c1CN1C[C@@H]2COC[C@@H](C(=O)N3CCCO3)[C@@H]2C1 | -69.9
CN1CCN([C@H]2COC[C@@H]3CN(Cc4cccnc4)C[C@@H]32)CC1 | -77.9
COCC(=O)N1CCC2(CC1)CN(c1ncccn1)CCO2 | -67.3
Cc1cc(CN2CC[C@H]3C[C@@H](c4nccs4)O[C@@H]3C2)no1 | -84.8
COCC(=O)NCC[C@H]1CC(C)(C)Oc2ccccc21 | 3.3
COc1cccc(-c2ncc3c(n2)N(C)CCN(CCN(C)C)C3=O)c1 | -12.2
Cc1cnc(C)c(N2CCCC(CC3CC3)(C(=O)O)C2)n1 (stereo unspecified) | -6.09
CC(C)O[C@H]1CN(C(=O)CCN2CCCCO2)C[C@@H]1O | -7.12
CC(C)N1CCCn2nc(C(=O)NCCc3ccccn3)cc2C1 | -1.95
Cc1nc(CN2CCCC(CCc3ccccc3F)C2)c[nH]1 (stereo unspecified) | -6.55
Cc1cccc(CN2CCN(c3ncnc4[nH]ccc34)CC2CCO)n1 (stereo unspecified) | 10.8
NC1CCCCN(Cc2cc(C3CCCCC3)no2)C1 (stereo unspecified) | -14.1
CC1(C)CCN(Cc2ccccc2-c2nc(C(C)(C)C)cc(=O)[nH]2)C1 | -39.9

Compound | cytotoxicity at 10 µM [%]
Cc1n[nH]c(C)c1-c1cc(-c2cccc(O)c2)nc(N)c1C#N | 26.9
CCN(Cc1noc(CC(C)C)n1)Cc1ccccc1C(=O)O | -51.6
CC(C)c1cc(NCc2csc(C(C)C)n2)nc(N)n1 | 19.8
CN(Cc1ccco1)c1ccc(C(=O)NCCCc2ccccn2)cn1 | -55.8
CCc1cnc(C)nc1N1CCS(=O)(=O)CC1 | -43.3
COc1ccc(C(=O)NCC2CCCN(C3CCOCC3)C2)c(O)c1 (stereo unspecified) | 5.21
Cc1nc(C(=O)N2CCN(C(=O)N(C)C)[C@@H]3CS(=O)(=O)C[C@@H]32)cs1 | 4.96
O=S(=O)(c1ccc2c(c1)OCCO2)N1CCc2ccccc2C1 | -5.52
CC(C)N(C)C(=O)CN1C(=O)OC[C@@H]1c1ccccc1 | -47.7
CSc1nccc(N2CCC(NCc3ccc4c(c3)OCO4)CC2)n1 | -3.4
c1ccc(-c2nc3c(c(NCCCn4cncn4)n2)CCNCC3)nc1 | -45.6
CCn1cnc(NC(=O)N2CCC(c3ccc(Cl)cc3)C2)n1 (stereo unspecified) | 0.0451
CN(CC1(CO)CCC1)c1nc2c(c(=O)[nH]1)Cc1ccccc1OC2 | -17.2
COCCN1CC(C(=O)N(C)Cc2csc(C)n2)CC1=O (stereo unspecified) | 12.5
COc1ccc(CN2CCCC2)cc1Oc1cccc(C#N)n1 | 7.01
COCCCN1CCN([C@@H]2c3ccccc3C3(CCNCC3)[C@H]2O)CC1 | -4.86
OC1CN(Cc2ccccc2)CCN(c2ccncc2)C1 (stereo unspecified) | -4.74
O=C(c1ccc(S(=O)(=O)NCCc2ccncc2)cc1)N1CCCC1 | 1.67
Cc1cc(C(F)(F)F)nc(CNC(=O)CCn2cccn2)n1 | 1.7
CCNc1ncc(CN2C[C@@H](C(=O)O)[C@H](C3CC3)C2)cn1 | -46.1
CCOC(=O)C1(Cc2cccc(OC)c2)CCN(Cc2ncc[nH]2)CC1 | -7.82
CN1CC[C@H](c2ccccc2)[C@@H]2[C@H]1CCCCN2C(=O)c1cnccn1 | -2.5
CC(NC(=O)NCc1ccccc1)(C(=O)O)c1ccco1 (stereo unspecified) | -3.37

Compound | cytotoxicity at 10 µM [%]
O=C(Cc1ccccc1Cl)N1CCN(CC(O)COCCO)CC1 (stereo unspecified) | 5.51
Cc1noc(C)c1CC(=O)N1CCCN(Cc2cscn2)CC1 | 2.45
COCCN1CCC(NCc2ccc(C#N)cc2)C1 (stereo unspecified) | -9.34
O=C(c1ccsc1)N1CCCC(c2cc(C(F)(F)F)[nH]n2)C1 (stereo unspecified) | -4.22
c1cnn(CC2CCCN2c2ncnc3ccsc23)c1 (stereo unspecified) | 9.12
CCN1CCN(c2ccc(CNC(=O)c3ccc(Cl)o3)cn2)CC1 | -0.433
O=C(NCCNc1ncccn1)N1CCN(Cc2cccnc2)CC1 | -3.71
CCn1cc(NC(=O)CN2CCC(Oc3ccc(F)cc3)CC2)c(C)n1 | 9.25
CN1CC[C@]2(CN(CC3CCOC3)C[C@H]2c2ccccc2)C1=O (stereo partly specified) | 0.619
COc1ncc(C2(O)CCN(Cc3ccc(F)c(F)c3)CC2)c(OC)n1 | -0.279
CS(=O)(=O)N1CCOCC12CCN(Cc1ccc(F)cc1)CC2 | 3.39
COCCN1CCC(c2nc3ccc(NC4CCC4)cn3n2)CC1 | -119
COCCN1C[C@@H]2CN(c3cc(OC)ncn3)CCC[C@]2(C(=O)O)C1 | 4.26
CNC(=O)c1cc2c(nc1N(C)C)CCN(c1ncc(C)cn1)CC2 | -119
Cc1ccc(Nc2nccc(C3CCN(C(=O)CN)C3)n2)nc1 (stereo unspecified) | -18.5
CCN1CC2(CC1=O)CN(Cc1ccco1)CCN(C(=O)C(C)C)C2 (stereo unspecified) | -4.51
CN(C)S(=O)(=O)N1CC[C@]2(C[C@H](OCc3ccncc3)CO2)C1 | 1.23
O=C(C1CCC2(CCN(c3nncs3)CC2)CO1)N1CCCC1 (stereo unspecified) | 9.46
O=C1CCCC2=Nc3nonc3NC(c3ccc(Cl)cc3Cl)C12 (stereo unspecified) | 5.24
